In ChEMBL document CHEMBL1128569, “N-acyl-2-substituted-1,3-thiazolidines, a new class of non-narcotic antitussive agents: studies leading to the discovery of ethyl 2-[(2-methoxyphenoxy)methyl]-beta-oxothiazolidine-3-propanoate” (J Med Chem, 1995) one finds ED50 and LD50 data, which are given here for three compounds.

In general, ED50 refers to the midpoint of the dose-response relation. The low end stands for an effect at a small dose, the high end for a need for a large dose. The term LD50 denotes the dose expected to kill half of the subjects tested.

The test system of series [1] is Cavia porcellus. Nature of the series: Antitussive activity was evaluated by inhibition of irritant aerosol-induced coughing by (po) administration in guinea pig. The format is functional. The essentials: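 Male guinea pigs (350-400 g) exposed in a box to 7.5% citric acid aerosol for 5 min, and coughs counted as the basal value. Next day, after overnight fasting, animals (6-8/dose) were gavaged with compound in water or 0.5% methyl cellulose (2 mL/kg) 1 h before re-exposure. Activity is the reduction in coughs versus the basal count. ED50 is the dose giving 50% reduction (Cochran and Snedecor).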

For series [2], the system named is Cavia porcellus. Nature of the series: Antitussive activity was evaluated by inhibition of irritant electrically-induced coughing by (po) administration in guinea pig. The format is functional. The essentials:
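Guinea pigs under ketamine (10 mg/kg im) and xylazine (3 mg/kg im) anaesthesia, with an electrode wrapped around the trachea about 1.5 cm above the bifurcation and an indifferent electrode on the dorsal skin. Coughs during stimulation counted as the basal value. Groups of 6-8/dose were gavaged with compound in water or 0.5% methyl cellulose (2 mL/kg). Activity is the cough reduction versus basal. ED50 is the dose giving 50% reduction.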

A short description of series [3]: Lethality in mice following p.o. administration. Type of series: ADME, organism-based. The note with it: mouse, in vivo, po. Put shortly:
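Swiss mice of both sexes, groups of six, dosed by gavage at several doses up to 1000 mg/kg. Compound dissolved in water or suspended in 0.5% carboxymethyl cellulose, 10 mL/kg. Deaths recorded over 1-7 days. LD50 obtained by logit transformation.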

In the case of `COc1ccc2c3c1O[C@H]1[C@@H](O)C=C[C@H]4[C@@H](C2)N(C)CC[C@@]341.COc1ccc2c3c1O[C@H]1[C@@H](O)C=C[C@H]4[C@@H](C2)N(C)CC[C@@]341.O.O=P(O)(O)O.O=P(O)(O)O` [CODEINE PHOSPHATE], the ED50 in series [1] was determined as 29 mg/kg; in series [2], 14 mg/kg.

Turning to `COc1ccccc1OCC1SCCN1C(=O)CSC(C)=O` (configuration not stated) [GUAISTEINE], the ED50 in series [1] stood at 26 mg/kg; in series [2] it was 17 mg/kg. Further, in series [3], the LD50 was more than 1000 mg/kg.

Take `COc1ccc2c(c1)[C@]13CCCC[C@@H]1[C@H](C2)N(C)CC3` [DEXTROMETHORPHAN]: the ED50 in series [1] was determined as 48 mg/kg; in series [2], 16 mg/kg.
